Reference: ChEMBL document CHEMBL1781905, “Discovery and optimization of N-acyl and N-aroylpyrazolines as B-Raf kinase inhibitors” (Bioorg Med Chem Lett, 2010)

How the values were obtained:
[1] = molecular target: T1, Serine/threonine-protein kinase B-raf (Homo sapiens, UniProt P15056, V600E); test: Inhibition of human B-Raf V600E mutant after 3 hrs
How it was run: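 Radiometric assay using 20 nM B-Raf V600E. It measures phosphorylation of a biotinylated surrogate peptide by ³³P-ATP in 50 mM HEPES pH 7.5 with 10 mM DTT and 50 mM MnCl₂ at 30 °C for 3 h. The reaction is stopped with 100 mM EDTA, captured 2 h on a streptavidin FlashPlate and scintillation-counted.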

[2] = molecular target: Mast/stem cell growth factor receptor Kit (Homo sapiens, UniProt P10721); test: Inhibition of KIT2
Sequence of Mast/stem cell growth factor receptor Kit (P10721 whole entry): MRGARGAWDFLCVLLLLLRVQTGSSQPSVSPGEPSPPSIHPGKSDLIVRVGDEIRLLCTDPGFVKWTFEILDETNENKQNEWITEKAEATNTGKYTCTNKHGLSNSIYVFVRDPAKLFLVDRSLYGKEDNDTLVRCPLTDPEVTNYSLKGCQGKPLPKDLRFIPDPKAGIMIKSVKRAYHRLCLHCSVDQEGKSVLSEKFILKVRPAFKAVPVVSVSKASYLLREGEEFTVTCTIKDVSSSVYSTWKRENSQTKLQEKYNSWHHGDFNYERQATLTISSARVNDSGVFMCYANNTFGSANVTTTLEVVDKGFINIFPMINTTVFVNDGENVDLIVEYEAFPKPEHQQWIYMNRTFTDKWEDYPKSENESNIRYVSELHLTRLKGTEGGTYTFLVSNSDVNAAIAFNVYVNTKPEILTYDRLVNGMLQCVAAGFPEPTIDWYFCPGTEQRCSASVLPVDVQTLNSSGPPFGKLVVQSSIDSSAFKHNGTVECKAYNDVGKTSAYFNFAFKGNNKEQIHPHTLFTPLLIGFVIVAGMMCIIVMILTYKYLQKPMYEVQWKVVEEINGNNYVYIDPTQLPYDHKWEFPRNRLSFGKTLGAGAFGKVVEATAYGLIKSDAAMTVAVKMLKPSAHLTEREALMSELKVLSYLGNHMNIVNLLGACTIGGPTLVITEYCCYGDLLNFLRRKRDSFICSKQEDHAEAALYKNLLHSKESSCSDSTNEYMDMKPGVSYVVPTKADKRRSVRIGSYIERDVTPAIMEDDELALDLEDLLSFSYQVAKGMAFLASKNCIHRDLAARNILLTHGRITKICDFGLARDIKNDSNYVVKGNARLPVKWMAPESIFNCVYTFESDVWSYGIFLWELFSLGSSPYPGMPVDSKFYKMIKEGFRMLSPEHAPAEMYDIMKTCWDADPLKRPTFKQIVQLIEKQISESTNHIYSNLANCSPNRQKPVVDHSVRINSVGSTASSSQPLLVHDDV

[3] = molecular target: Fibroblast growth factor receptor 1 (Homo sapiens, UniProt P11362); test: Inhibition of FGFR1
Sequence of Fibroblast growth factor receptor 1 (P11362 whole entry): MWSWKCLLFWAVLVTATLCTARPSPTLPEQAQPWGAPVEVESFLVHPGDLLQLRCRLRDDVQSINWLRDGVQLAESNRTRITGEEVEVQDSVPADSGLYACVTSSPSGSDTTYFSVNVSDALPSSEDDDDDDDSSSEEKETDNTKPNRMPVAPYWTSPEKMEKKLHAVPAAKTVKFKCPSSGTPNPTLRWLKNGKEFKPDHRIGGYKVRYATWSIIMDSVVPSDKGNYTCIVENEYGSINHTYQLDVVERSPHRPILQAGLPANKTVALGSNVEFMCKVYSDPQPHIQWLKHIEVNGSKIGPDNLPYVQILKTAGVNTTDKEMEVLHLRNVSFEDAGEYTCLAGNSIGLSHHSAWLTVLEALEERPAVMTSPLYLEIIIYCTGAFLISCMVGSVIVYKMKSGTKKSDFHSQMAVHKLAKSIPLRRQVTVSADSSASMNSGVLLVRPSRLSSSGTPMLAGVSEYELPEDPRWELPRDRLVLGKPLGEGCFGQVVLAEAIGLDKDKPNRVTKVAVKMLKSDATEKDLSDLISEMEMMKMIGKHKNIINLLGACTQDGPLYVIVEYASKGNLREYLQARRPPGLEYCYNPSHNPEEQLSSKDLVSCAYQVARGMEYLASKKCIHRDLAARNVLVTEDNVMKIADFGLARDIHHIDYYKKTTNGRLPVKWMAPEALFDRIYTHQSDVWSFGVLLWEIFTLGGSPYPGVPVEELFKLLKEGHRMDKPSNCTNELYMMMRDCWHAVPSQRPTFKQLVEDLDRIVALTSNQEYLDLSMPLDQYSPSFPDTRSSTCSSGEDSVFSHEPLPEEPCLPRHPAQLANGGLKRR

[4] = molecular target: Vascular endothelial growth factor receptor 2 (Homo sapiens, UniProt P35968); test: Inhibition of KDR
Sequence of Vascular endothelial growth factor receptor 2 (P35968 whole entry): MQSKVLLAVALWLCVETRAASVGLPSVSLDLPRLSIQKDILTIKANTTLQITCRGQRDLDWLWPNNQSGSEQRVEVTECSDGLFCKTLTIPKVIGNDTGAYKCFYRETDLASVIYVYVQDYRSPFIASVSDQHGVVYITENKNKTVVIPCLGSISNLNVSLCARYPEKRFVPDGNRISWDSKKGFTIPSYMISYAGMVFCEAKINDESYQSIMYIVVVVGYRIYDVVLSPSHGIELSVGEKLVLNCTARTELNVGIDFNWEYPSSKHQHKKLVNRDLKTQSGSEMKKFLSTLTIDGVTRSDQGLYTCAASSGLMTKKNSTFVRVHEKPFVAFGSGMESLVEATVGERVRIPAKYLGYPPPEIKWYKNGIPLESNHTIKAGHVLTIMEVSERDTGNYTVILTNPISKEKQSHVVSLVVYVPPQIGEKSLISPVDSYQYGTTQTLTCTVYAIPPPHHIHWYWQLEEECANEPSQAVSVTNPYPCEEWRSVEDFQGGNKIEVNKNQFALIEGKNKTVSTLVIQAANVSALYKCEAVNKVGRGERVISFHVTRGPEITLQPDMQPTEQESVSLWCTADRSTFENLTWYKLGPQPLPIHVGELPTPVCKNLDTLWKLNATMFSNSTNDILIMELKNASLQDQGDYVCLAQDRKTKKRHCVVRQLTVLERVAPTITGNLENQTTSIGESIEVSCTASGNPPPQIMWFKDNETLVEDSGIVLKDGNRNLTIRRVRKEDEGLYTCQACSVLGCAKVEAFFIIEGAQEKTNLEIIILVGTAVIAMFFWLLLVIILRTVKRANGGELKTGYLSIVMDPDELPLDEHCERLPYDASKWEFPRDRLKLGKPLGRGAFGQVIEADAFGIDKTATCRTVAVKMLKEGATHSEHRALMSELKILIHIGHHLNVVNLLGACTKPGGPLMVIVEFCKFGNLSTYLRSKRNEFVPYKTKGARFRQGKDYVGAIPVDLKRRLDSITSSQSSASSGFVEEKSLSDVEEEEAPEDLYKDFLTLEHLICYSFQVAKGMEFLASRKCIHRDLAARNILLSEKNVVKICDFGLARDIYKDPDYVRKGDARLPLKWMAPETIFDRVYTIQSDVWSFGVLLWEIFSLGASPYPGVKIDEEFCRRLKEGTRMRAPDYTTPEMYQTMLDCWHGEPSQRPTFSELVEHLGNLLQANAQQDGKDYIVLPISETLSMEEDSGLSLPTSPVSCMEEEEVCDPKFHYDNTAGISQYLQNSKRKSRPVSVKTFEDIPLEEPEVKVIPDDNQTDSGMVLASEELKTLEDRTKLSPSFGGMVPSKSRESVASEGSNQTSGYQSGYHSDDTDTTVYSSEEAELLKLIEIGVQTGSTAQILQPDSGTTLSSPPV

[5] = molecular target: Macrophage colony-stimulating factor 1 receptor (Homo sapiens, UniProt P07333); test: Inhibition of CSF1R
[6] = molecular target: RAC-beta serine/threonine-protein kinase (Homo sapiens, UniProt P31751); test: Inhibition of AKT2
Sequence of RAC-beta serine/threonine-protein kinase (P31751 whole entry): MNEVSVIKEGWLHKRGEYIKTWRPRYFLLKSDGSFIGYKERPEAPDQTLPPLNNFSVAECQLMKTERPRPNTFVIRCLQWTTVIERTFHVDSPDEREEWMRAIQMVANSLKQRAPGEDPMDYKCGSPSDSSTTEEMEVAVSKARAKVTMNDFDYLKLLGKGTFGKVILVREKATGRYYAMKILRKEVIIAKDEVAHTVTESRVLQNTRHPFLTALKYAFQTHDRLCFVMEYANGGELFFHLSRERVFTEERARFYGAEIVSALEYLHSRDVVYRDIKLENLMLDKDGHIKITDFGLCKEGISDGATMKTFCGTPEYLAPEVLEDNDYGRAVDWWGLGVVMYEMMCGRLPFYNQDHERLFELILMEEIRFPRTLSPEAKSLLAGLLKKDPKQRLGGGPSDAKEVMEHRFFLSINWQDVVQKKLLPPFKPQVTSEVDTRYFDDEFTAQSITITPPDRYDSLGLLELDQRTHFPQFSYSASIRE

[7] = molecular target: T2, Receptor-type tyrosine-protein kinase FLT3 (Homo sapiens, UniProt P36888); test: Inhibition of FLT3
T2 sequence (P36888 whole entry): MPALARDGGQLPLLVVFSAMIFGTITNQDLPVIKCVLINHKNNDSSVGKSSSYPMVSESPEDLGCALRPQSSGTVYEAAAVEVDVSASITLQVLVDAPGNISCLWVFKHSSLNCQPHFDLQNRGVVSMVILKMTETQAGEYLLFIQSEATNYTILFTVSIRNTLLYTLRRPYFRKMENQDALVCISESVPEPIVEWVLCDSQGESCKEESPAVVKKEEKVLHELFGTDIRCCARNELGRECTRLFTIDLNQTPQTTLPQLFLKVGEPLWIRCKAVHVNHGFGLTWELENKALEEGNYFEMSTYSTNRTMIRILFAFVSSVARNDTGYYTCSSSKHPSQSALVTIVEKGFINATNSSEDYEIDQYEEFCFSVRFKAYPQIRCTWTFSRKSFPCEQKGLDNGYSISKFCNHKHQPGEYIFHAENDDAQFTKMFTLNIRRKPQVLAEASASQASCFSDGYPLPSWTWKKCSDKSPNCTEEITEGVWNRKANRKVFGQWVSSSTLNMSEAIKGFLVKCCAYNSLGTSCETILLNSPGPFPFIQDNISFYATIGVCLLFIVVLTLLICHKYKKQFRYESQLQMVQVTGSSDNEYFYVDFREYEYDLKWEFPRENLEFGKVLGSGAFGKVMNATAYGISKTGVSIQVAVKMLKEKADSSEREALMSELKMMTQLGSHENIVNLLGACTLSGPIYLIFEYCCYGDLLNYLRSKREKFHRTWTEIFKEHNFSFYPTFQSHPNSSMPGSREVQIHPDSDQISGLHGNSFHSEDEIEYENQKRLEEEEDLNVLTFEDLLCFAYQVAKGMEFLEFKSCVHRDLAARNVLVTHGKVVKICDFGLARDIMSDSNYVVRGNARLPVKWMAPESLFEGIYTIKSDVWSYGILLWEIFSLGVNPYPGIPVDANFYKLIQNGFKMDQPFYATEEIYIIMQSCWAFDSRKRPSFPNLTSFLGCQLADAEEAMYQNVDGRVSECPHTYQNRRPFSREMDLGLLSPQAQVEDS

[8] = molecular target: T1, Serine/threonine-protein kinase B-raf; test: Inhibition of B-Raf V600E mutant-mediated ERK phosphorylation in human A375 cells after 3 hrs by immunoblotting method; assay type: cell-based, A-375; conditions: in the assay text read “whole cell ELISA” for “immunoblotting method”
How it was run: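 A375 (B-Raf V600E) cells are seeded overnight, then exposed to inhibitors for 3 h at 37 °C. Cells are fixed, permeabilized and blocked overnight. They are probed 1 h with anti-phospho-ERK antibody, then with HRP-linked reagent. The TMB substrate is read as optical density at 650 nm.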

[9] = organism: Homo sapiens; test: Selectivity ratio of IC50 for wild type human B-Raf to IC50 for human B-Raf V600E mutant
[10] = molecular target: Cyclin-dependent kinase 1 (Homo sapiens, UniProt P06493); test: Inhibition of CDK1
[11] = molecular target: Cyclin-dependent kinase 2 (Homo sapiens, UniProt P24941); test: Inhibition of CDK2
[12] = Inhibition of CK2
[13] = molecular target: Serine/threonine-protein kinase Chk2 (Homo sapiens, UniProt O96017); test: Inhibition of Chk2
Sequence of Serine/threonine-protein kinase Chk2 (O96017 whole entry): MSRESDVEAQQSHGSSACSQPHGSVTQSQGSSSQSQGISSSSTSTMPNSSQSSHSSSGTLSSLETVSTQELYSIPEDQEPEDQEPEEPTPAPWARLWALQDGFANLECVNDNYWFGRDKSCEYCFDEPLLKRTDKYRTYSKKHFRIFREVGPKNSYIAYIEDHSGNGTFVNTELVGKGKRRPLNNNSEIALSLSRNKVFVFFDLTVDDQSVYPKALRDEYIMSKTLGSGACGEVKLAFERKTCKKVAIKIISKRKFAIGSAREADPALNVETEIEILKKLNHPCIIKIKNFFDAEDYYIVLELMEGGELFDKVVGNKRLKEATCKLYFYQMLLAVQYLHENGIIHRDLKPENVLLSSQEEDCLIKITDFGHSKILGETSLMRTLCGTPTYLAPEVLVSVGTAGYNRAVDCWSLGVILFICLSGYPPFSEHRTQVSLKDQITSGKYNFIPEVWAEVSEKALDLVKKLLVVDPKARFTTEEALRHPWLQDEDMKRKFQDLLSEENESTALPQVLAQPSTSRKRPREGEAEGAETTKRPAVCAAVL

[14] = molecular target: Tyrosine-protein kinase Lck (Homo sapiens) (UniProt P06239); test: Inhibition of LCK
[15] = Inhibition of PKA
[16] = Inhibition of CAMK2
[17] = molecular target: T3, Serine/threonine-protein kinase Chk1 (Homo sapiens, UniProt O14757); test: Inhibition of Chk1
T3 sequence (O14757 whole entry): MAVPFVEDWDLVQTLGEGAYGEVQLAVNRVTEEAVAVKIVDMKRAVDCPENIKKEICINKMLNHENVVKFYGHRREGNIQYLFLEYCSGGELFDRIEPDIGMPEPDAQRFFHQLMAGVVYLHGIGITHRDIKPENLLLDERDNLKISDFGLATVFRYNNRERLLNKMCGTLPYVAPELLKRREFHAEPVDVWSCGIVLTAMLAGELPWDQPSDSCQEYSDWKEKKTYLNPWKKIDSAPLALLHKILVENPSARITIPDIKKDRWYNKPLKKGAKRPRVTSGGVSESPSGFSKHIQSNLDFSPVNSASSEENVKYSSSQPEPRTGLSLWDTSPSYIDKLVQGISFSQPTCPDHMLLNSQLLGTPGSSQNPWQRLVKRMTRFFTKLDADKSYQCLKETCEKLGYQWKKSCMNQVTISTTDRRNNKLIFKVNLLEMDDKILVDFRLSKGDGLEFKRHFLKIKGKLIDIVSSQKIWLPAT

T1 sequence (P15056 2-766 V600E limits assumed): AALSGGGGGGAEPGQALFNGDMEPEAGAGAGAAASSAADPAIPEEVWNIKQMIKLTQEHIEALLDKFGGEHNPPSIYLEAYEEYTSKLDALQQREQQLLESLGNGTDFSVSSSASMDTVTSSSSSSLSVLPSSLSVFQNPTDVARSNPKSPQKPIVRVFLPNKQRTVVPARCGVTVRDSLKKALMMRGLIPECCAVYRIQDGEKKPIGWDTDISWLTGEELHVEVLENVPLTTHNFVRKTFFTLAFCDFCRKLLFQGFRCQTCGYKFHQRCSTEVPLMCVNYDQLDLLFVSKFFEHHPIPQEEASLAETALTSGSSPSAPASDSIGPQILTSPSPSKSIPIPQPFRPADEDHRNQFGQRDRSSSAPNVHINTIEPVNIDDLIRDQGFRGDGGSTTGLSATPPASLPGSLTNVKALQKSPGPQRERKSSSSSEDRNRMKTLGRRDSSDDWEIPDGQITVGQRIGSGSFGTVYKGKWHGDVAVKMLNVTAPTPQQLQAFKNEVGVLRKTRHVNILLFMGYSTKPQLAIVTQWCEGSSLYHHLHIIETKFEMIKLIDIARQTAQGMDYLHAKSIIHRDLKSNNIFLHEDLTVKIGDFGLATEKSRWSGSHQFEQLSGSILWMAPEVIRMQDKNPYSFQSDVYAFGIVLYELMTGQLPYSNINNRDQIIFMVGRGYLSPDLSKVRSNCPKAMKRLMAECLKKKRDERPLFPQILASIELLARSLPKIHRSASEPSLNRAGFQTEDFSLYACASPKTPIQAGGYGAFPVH

SMILES	IC50 [1]	IC50 [8]	other results
O=C(c1ccccc1-c1ccc(F)cc1)N1N=C(c2cccnc2)CC1c1ccccc1O (configuration not stated)	> 10000 nM	–	–
O=C(CC1CC1)N1N=C(c2cccnc2)CC1c1ccccc1O (configuration not stated)	83 nM	8000 nM	–
O=C(c1ccc(C(F)(F)F)c(F)c1)N1N=C(c2cccnc2)CC1c1ccccc1O (configuration not stated)	660 nM	–	–
O=C(c1ccc(F)cc1C(F)(F)F)N1N=C(c2cccnc2)CC1c1ccccc1O (configuration not stated)	> 10000 nM	–	–
O=C(c1cc2c(s1)CCC2)N1N=C(c2cccnc2)CC1c1ccccc1O (configuration not stated)	6.9 nM	920 nM	–
O=C(c1[nH]nc2c1CCC2)N1N=C(c2cccnc2)CC1c1ccccc1O (configuration not stated)	7 nM	350 nM	–
O=C(c1ccc(-c2cccnc2)s1)N1N=C(c2cccnc2)CC1c1ccccc1O (configuration not stated) [listing 2 of 2 here]	–	–	Ratio IC50 [9]: < 2
COc1ccc(-c2ccc(C(=O)N3N=C(c4cccnc4)CC3c3ccccc3O)o2)cc1 (configuration not stated)	18 nM	3700 nM	–
COc1ccc(-c2cc(C(=O)N3N=C(c4cccnc4)CC3c3ccccc3O)no2)cc1 (configuration not stated)	15.4 nM	460 nM	–
O=C(c1cc(-c2ccccc2)no1)N1N=C(c2cccnc2)CC1c1ccccc1O (configuration not stated)	8 nM	1100 nM	–
O=C(c1cc(-c2ccc3c(c2)OCO3)on1)N1N=C(c2cccnc2)CC1c1ccccc1O (configuration not stated)	8.6 nM	600 nM	–
COc1cccc(-c2cc(C(=O)N3N=C(c4cccnc4)CC3c3ccccc3O)no2)c1 (configuration not stated)	6.7 nM	930 nM	–
O=C(c1ccco1)N1N=C(c2cccnc2)CC1c1ccccc1O (configuration not stated)	–	–	IC50 [2]: > 10000 nM; IC50 [3]: > 10000 nM; IC50 [4]: > 10000 nM; IC50 [10]: > 10000 nM; IC50 [11]: > 10000 nM; IC50 [12]: > 10000 nM; IC50 [5]: > 10000 nM; IC50 [13]: > 10000 nM; IC50 [14]: > 10000 nM; IC50 [7]: > 10000 nM; IC50 [15]: > 10000 nM; IC50 [16]: > 10000 nM; IC50 [17]: > 10000 nM
O=S(=O)(c1ccc(-c2cccnc2)s1)N1N=C(c2cccnc2)CC1c1ccccc1O (configuration not stated)	2000 nM	> 10000 nM	–
Cc1nc(-c2ccccc2)sc1C(=O)N1N=C(c2cccnc2)CC1c1ccccc1O (configuration not stated)	37.9 nM	1300 nM	–
O=C(c1cc(-c2ccc(Cl)cc2)cs1)N1N=C(c2cccnc2)CC1c1ccccc1O (configuration not stated)	216 nM	–	–
Cc1nc(-c2cnccn2)sc1C(=O)N1N=C(c2cccnc2)CC1c1ccccc1O (configuration not stated)	6.5 nM	710 nM	–
O=C(c1cc(-c2ccccc2O)on1)N1N=C(c2cccnc2)CC1c1ccccc1O (configuration not stated)	14.3 nM	130 nM	–
O=C(c1cc(F)cc(C(F)(F)F)c1)N1N=C(c2cccnc2)CC1c1ccccc1O (configuration not stated)	110 nM	9500 nM	–
O=C(c1cccc(-n2cccn2)c1)N1N=C(c2cccnc2)CC1c1ccccc1O (configuration not stated)	42 nM	8700 nM	IC50 [2]: > 10000 nM; IC50 [3]: > 10000 nM; IC50 [4]: > 10000 nM; IC50 [5]: > 10000 nM; IC50 [6]: > 10000 nM; IC50 [7]: > 10000 nM
O=C(c1ccc(-c2cccnc2)s1)N1N=C(c2cccnc2)CC1c1ccccc1O (single isomer, unassigned; early eluting)	1200 nM	14000 nM	–
O=C(c1cn2c(n1)sc1ccccc12)N1N=C(c2cccnc2)CC1c1ccccc1O (configuration not stated)	9.1 nM	61 nM	–

More lines, main results first:

IC50 [1]	IC50 [8]	SMILES	other results
7.9 nM	1400 nM	O=C(c1ccc(Br)o1)N1N=C(c2cccnc2)CC1c1ccccc1O (configuration not stated)	IC50 [2]: > 10000 nM; IC50 [3]: > 10000 nM; IC50 [4]: > 10000 nM; IC50 [5]: > 10000 nM; IC50 [6]: > 10000 nM; IC50 [7]: > 10000 nM
58 nM	2400 nM	Cc1ccc(-c2ccc(C(=O)N3N=C(c4cccnc4)CC3c3ccccc3O)o2)cc1 (configuration not stated)	–
28 nM	> 10000 nM	O=C(c1cccc(-n2cnnn2)c1)N1N=C(c2cccnc2)CC1c1ccccc1O (configuration not stated)	–
18.7 nM	180 nM	O=C(c1ccc(-c2cccnc2)s1)N1N=C(c2cccnc2)CC1c1ccccc1O (configuration not stated) [listing 1 of 2 here]	–
260 nM	> 10000 nM	O=C(c1cncc(-c2cccs2)c1)N1N=C(c2cccnc2)CC1c1ccccc1O (configuration not stated)	–
> 10000 nM	–	O=C(c1cccc2c(F)cccc12)N1N=C(c2cccnc2)CC1c1ccccc1O (configuration not stated)	–
10.7 nM	240 nM	O=C(c1cc(-c2ccc3c(c2)OCCO3)n[nH]1)N1N=C(c2cccnc2)CC1c1ccccc1O (configuration not stated)	–
140 nM	–	O=C(c1ccc(-c2ccc(Cl)cc2)s1)N1N=C(c2cccnc2)CC1c1ccccc1O (configuration not stated)	–
22.6 nM	2000 nM	O=C(c1ccc[nH]1)N1N=C(c2cccnc2)CC1c1ccccc1O (configuration not stated)	IC50 [2]: > 10000 nM; IC50 [3]: > 10000 nM; IC50 [4]: > 10000 nM; IC50 [5]: > 10000 nM; IC50 [6]: > 10000 nM; IC50 [7]: > 10000 nM
10.3 nM	410 nM	O=C(c1cc(-c2cccs2)n[nH]1)N1N=C(c2cccnc2)CC1c1ccccc1O (configuration not stated)	–
15 nM	280 nM	O=C(c1ccc(-c2cccnc2)s1)N1N=C(c2cccnc2)CC1c1ccccc1O (single isomer, unassigned; later eluting)	–
450 nM	–	N#Cc1ccccc1S(=O)(=O)N1N=C(c2cccnc2)CC1c1ccccc1O (configuration not stated)	–
8 nM	810 nM	O=C(c1cc(-c2ccccc2)on1)N1N=C(c2cccnc2)CC1c1ccccc1O (configuration not stated)	–
41.5 nM	1100 nM	O=C(c1ccc(-c2ccccc2)[nH]1)N1N=C(c2cccnc2)CC1c1ccccc1O (configuration not stated)	–
24.2 nM	1500 nM	O=C(c1cccs1)N1N=C(c2cccnc2)CC1c1ccccc1O (configuration not stated)	IC50 [2]: > 10000 nM; IC50 [3]: > 10000 nM; IC50 [4]: > 10000 nM; Ratio IC50 [9]: < 2; IC50 [5]: > 10000 nM; IC50 [6]: > 10000 nM; IC50 [7]: > 10000 nM
5.6 nM	970 nM	O=C(c1cc(-c2ccco2)on1)N1N=C(c2cccnc2)CC1c1ccccc1O (configuration not stated)	–
25.7 nM	3500 nM	CCOc1cccc2cc(C(=O)N3N=C(c4cccnc4)CC3c3ccccc3O)oc12 (configuration not stated)	IC50 [2]: > 10000 nM; IC50 [3]: > 10000 nM; IC50 [4]: > 10000 nM; IC50 [5]: > 10000 nM; IC50 [6]: > 10000 nM; IC50 [7]: > 10000 nM
16 nM	1700 nM	O=C(c1ccc(-c2ccccc2)o1)N1N=C(c2cccnc2)CC1c1ccccc1O (configuration not stated)	–
8.1 nM	940 nM	Cc1nc(-c2cccnc2)sc1C(=O)N1N=C(c2cccnc2)CC1c1ccccc1O (configuration not stated)	–
> 10000 nM	–	O=C(c1cccc(C(F)(F)F)c1F)N1N=C(c2cccnc2)CC1c1ccccc1O (configuration not stated)	–
> 10000 nM	–	O=C(c1ccccc1Oc1ccccc1)N1N=C(c2cccnc2)CC1c1ccccc1O (configuration not stated)	–
156 nM	–	O=C(c1cccc(Oc2ccccc2)c1)N1N=C(c2cccnc2)CC1c1ccccc1O (configuration not stated)	–
130 nM	–	O=C(c1ccc([N+](=O)[O-])o1)N1N=C(c2cccnc2)CC1c1ccccc1O (configuration not stated)	–
200 nM	3800 nM	O=C(c1ccc(F)c(C(F)(F)F)c1)N1N=C(c2cccnc2)CC1c1ccccc1O (configuration not stated)	–
